Compound activity from PubChem.
Compounds with a hit are over-represented: about 4.8% of the library has one in this group of screens.
ALR H2O2 inh – inhibitors of human sulfhydryl oxidase ALR | P55789 | purified ALR, DTT oxidation, H2O2 HRP-luminol luminescence | inhibition, % (concentration not given with the values) | 3.8% of 290,000 active | AID 485317;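 active = mean replicate inhibition above about 79%, with every replicate also reaching it, limit read from the data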
Target sequence (P55789 whole entry, looked up): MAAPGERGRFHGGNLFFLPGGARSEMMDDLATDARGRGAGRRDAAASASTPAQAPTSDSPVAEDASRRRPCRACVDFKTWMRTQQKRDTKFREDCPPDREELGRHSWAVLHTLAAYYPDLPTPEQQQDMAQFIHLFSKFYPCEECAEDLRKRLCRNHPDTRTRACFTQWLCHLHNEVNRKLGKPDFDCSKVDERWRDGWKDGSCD
Calb FLC – C. albicans growth modulation with fluconazole. C. albicans CaCi-2 (fluconazole-resistant clinical isolate) + fluconazole, Alamar Blue growth, 48 h. growth inhibition, % (test concentration not listed). 0.57% of 300,000 active;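 active = growth inhibition above about 58% in most replicates, limit read from the data, passing the limit was not always enough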;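 note: all wells also contain fluconazole at 8 µg/ml as a sub-toxic cotreatment; 0% = median of DMSO wells and 100% = median of geldanamycin control wells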
ATG4B inhibitor – ATG4B (human) cysteine protease inhibition; Q9Y4P1; ATG4B cleavage of LC3-PLA2, NBD-HPC fluorescence, 1 h; inhibition, % at 8.33 µM; 0.51% of 340,000 active; in the data active = inhibition above about 40%
NLRP3 yeast inh – blocks the NALP3 inflammasome reconstituted in yeast; Yeast reconstituted NLRP3/ASC/caspase-1, beta-gal luminescence, 24 h; inhibition, % at 10 µM; 0.39% of 330,000 active;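 active = inhibition of 50% or more; inactive = inhibition below 50%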;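 note: plate controls were induced DMSO wells for no effect and uninduced yeast grown without galactose for full effect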
NALP1 inh – NALP1 inhibition; S. cerevisiae NALP1/ASC/caspase-1 growth, X-gal OD620, 72 h; 0.61% of 280,000 active; inhibition, % at 10 µM; in the data active = inhibition mostly above about 24%, no sharp cut-off; inactive = mostly below about 32%
UCH37 inh – human UCH37 deubiquitinating enzyme inhibition. Q9Y5K5. purified proteasome/UCH37, Ub-AMC cleavage fluorescence. inhibition, % (concentration not given with the values). 0.33% of 330,000 active. AID 588478;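 active = mean inhibition over replicate wells above about 20%, limit read from the data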;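 note: 0% = compound-free wells with enzyme and 100% = wells lacking proteasome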
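System: Proteasome-associated human UCH37 deubiquitinase; Input: 0.15 nM proteasome in added enzyme buffer; Also added: Ub-AMC substrate from 1 µM stock; Incubation: 30 min compound-proteasome preincubation then 25 min substrate reaction, room temperature; Detection: fluorescence, ex 355 nm, em 460 nm; Read-out: % inhibition of Ub-AMC cleavage fluorescence; Benchmarks: no-proteasome and no-compound wells.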
ATG4B conf – ATG4B (human) inhibition, single-dose confirmed | shares compounds with ATG4B inhibitor | ATG4B protease fluorescent substrate cleavage assay | inhibition, % at 8.33 µM | 92% of 320 active; in the data active = inhibition above about 39%
PLA2 ctr – counter-screen for ATG4B inhibitors: human phospholipase A2. shares compounds with ATG4B inhibitor. purified PLA2, NBD-C6-HPC fluorescence, 45 min. inhibition, % at 8.33 µM. 66% of 1,600 active. AID 588402; in the data active = inhibition above about 50%
Target sequence (P04054 whole entry, looked up): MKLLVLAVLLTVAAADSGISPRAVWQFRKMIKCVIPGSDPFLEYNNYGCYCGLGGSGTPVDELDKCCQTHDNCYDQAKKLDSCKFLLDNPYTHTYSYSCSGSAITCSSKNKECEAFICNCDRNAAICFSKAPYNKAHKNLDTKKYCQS
Active calls of the source: *.

COc1ccccc1NS(=O)(=O)c1cccc(N=C2N=C(N)c3ccccc32)c1 was read as ALR H2O2 inh -2.1, Calb FLC 3.2, ATG4B inhibitor 53.7*, NLRP3 yeast inh -6.0, NALP1 inh 18.7, UCH37 inh 7.3 and PLA2 ctr 56.9*.
For CC(CC1CC(COCC(C)C)OC1=O)=NNc1nc(-c2ccccc2)cs1 (configuration not stated) the results were UCH37 inh 2.6.
`CCCCCCCCOC(=O)c1c(CSC(=N)N)n(C)c2cc(Br)c(OC(C)=O)cc12` gave ALR H2O2 inh 68.6, Calb FLC 14.8, ATG4B inhibitor 40.4*, NLRP3 yeast inh -2.8, NALP1 inh -3.5, UCH37 inh 10.9, ATG4B conf 64.8* and PLA2 ctr 4.7.
`CC(C(=O)Nc1ccc(C(=O)O)c(O)c1)N1C(=O)/C(=C\c2ccco2)SC1=S` (configuration not stated) gave ALR H2O2 inh 18.5, Calb FLC -1.8, ATG4B inhibitor 48.2*, NLRP3 yeast inh 8.6, NALP1 inh 8.5, UCH37 inh 19.2, ATG4B conf 61.7* and PLA2 ctr 11.6.
Screening S=C(NCCCCc1ccccc1)NCc1ccccc1 returned ALR H2O2 inh -17.3, Calb FLC -31.4, ATG4B inhibitor 63.1*, NLRP3 yeast inh 27.6, NALP1 inh -2.8, UCH37 inh 1.2 and PLA2 ctr 69.6*.
For Cc1cccc(C(=O)Nc2sc(-c3ccccc3)cc2C(=O)O)c1 the results were ALR H2O2 inh -15.7, Calb FLC 5.6, ATG4B inhibitor 68.2*, NLRP3 yeast inh -17.1, NALP1 inh 0.7, UCH37 inh -23.5 and PLA2 ctr 75.2*.
Screening COc1ccc(C2=CC3=C(Br)C(=O)C(C)(OC(=O)C4CCCC4)C(=O)C3=CO2)cc1 (configuration not stated) returned ALR H2O2 inh 15.7, Calb FLC 10.9, ATG4B inhibitor 65.3*, NLRP3 yeast inh 6.3, NALP1 inh 4.7, UCH37 inh 1.7 and PLA2 ctr 81.3*.
Screening Cc1noc(C)c1C=NNc1ccc2ccccc2n1 returned UCH37 inh -9.2.
Screening COc1ccc(C(CC2(O)C(=O)Nc3ccccc32)=NO)cc1 (configuration not stated) returned UCH37 inh 2.8.
`COc1ccc(C2=CC3=C(Br)C(=O)C(C)(OC(=O)c4ccc(Cl)nc4)C(=O)C3=CO2)cc1` (configuration not stated) gave ALR H2O2 inh -12.8, Calb FLC 2.6, ATG4B inhibitor 66.5*, NLRP3 yeast inh 2.6, UCH37 inh 1.0 and PLA2 ctr 58.7*.
For c1ccc(-c2ccccc2OCCCN2CCCC2)cc1 the results were ALR H2O2 inh -7.8, Calb FLC -0.5, ATG4B inhibitor 4.9, NLRP3 yeast inh -2.4, NALP1 inh 9.3 and UCH37 inh 1.3.
For Nc1ccc(Sc2cc(Cl)nc(N)n2)cc1 the results were Calb FLC 9.6, NLRP3 yeast inh 20.1 and NALP1 inh 19.3.
For CCc1ccc(/C=C/c2c([N+](=O)[O-])c(=O)n(C)c(=O)n2C)cc1 the results were Calb FLC -25.9, ATG4B inhibitor -2.0, NLRP3 yeast inh 34.1, NALP1 inh -5.2 and UCH37 inh 5.6.
O=[N+]([O-])c1cccc(C=NNS(=O)(=O)c2ccccc2)c1 was read as UCH37 inh 3.9.
Cc1no[n+]([O-])c1COc1ccc(C=Nn2nnnc2N)cc1 was read as UCH37 inh 3.2.
For CC(=N/N=C1\NC(=O)C(C)S1)c1ccco1 (configuration not stated) the results were UCH37 inh 7.6.
CCC1=NN(C(=O)c2cccc(Br)c2)C(O)(c2ccc(Br)cc2)C1 (configuration not stated) was read as ALR H2O2 inh -1.8, Calb FLC 3.9, ATG4B inhibitor 43.0*, NLRP3 yeast inh 9.6, NALP1 inh 6.0, UCH37 inh 0.0, ATG4B conf 58.2* and PLA2 ctr 46.7.
